From PubChem BioAssay
Most compounds without a hit are left out; they make up all but 1.4% or so of the library.
ERp5 inh – inhibitors of ERp5-driven insulin aggregation, primary screen, biochemical, turbidity, absorbance 650 nm, single point. Protein disulfide-isomerase A6 (Homo sapiens), Q15084. 90 min. inhibition, % at 9.99 µM. 350,000 compounds, 0.05% hits;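 active means mean replicate inhibition above about 25%, with every replicate also reaching it, limit read from the data, passing the limit was not always enough; inconclusive means only one of those two criteria met; inactive means neither criterion met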
Target sequence (Q15084 whole entry, looked up): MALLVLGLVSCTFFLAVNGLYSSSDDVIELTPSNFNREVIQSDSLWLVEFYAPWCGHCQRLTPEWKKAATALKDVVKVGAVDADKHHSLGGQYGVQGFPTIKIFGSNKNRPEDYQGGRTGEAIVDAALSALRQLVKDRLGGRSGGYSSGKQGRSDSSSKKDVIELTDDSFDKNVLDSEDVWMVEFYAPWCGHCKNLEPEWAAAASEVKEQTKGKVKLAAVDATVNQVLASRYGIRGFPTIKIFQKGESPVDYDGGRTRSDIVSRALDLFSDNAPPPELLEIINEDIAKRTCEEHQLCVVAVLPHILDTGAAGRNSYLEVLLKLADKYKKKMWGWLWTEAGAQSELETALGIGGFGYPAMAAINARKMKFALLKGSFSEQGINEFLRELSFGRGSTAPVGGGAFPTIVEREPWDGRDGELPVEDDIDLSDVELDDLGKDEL
FN deposit inh – inhibitors of fibronectin matrix deposition, primary screen, AH1F cells, Alexa488-fibronectin fluorescence, plate reader; AH1F fibroblasts, overnight; 350,000 compounds, 0.086% hits; inhibition, % at 12.6 µM;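 active means mean inhibition across replicates of 30% or more, regardless of how many single replicates reach that level; inconclusive means mean under 30% yet at least half of replicates reach 30%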
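Assay system: AH1F fibroblast monolayer, labelled fibronectin deposition. Amount: 10000 cells per well. Also added: labelled fibronectin 24 nM. Compound: single-point pinned compound. Incubation: cell attachment 1 h, compound and FN exposure overnight. Detection: fluorescence after three HBSS washes, excitation 485 nm, emission 525 nm. Read-out: inhibition of fibronectin deposition signal.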
HIV Env fusion – inhibitors of HIV-1 Env-driven cell-cell fusion, primary screen, HeLa-JRFL effector, CEM21 target cells, luciferase; inhibition, % at 12.3 µM; 360,000 compounds, 1.1% hits;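 active means mean replicate inhibition score of at least 50 and every replicate individually at or above 50; inconclusive means only one of the two criteria met; inactive means mean below 50 and not all replicates reaching 50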
PDI turbidity – inhibitors of human PDI, primary screen, biochemical, turbidity, single point, plate reader; Protein disulfide-isomerase (Homo sapiens), P07237; PDI insulin aggregation turbidity, A650, 90 min; inhibition, % at 10 µM; 350,000 compounds, 0.052% hits; AID 588391, 2011;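 active means mean inhibition across replicates of 30% or more, whatever share of single replicates reach that level; inconclusive means mean inhibition below 30% while every single replicate reaches 30%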
INS-1E GSIS act – GLuc luminescence reporter in INS-1E cells, primary screen for activators of glucose-dependent secretion of insulin. INS-1E GLuc reporter insulin secretion, 2-3 h. activation, % at 16.6 µM. 370,000 compounds, 0.61% hits. AID 743287, 2014;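 active means lowest replicate activation of at least 40%, so every replicate reaches that level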
Large screens that a line does not name were inactive; [ ] = dose if it differs, or a comment.

CCCN1C[C@H](C)[C@@H](OC)CN(C)C(=O)c2ccc(NC(=O)c3cccc(OC)c3)cc2OC[C@H]1C	none (no result: PDI turbidity)
Clc1ccc(-c2nc3c4ccccc4ccn3c2Cc2ccsc2)cc1	HIV Env fusion 65 (no result: PDI turbidity, INS-1E GSIS act)
CC[C@H](C)Cc1cn([C@@H](CCCCN)C(=O)NCCCCCCCCCCC(=O)N2CCNCC2)nn1	INS-1E GSIS act 40
CONc1nc(NC(C)(C)C)nc(OCC#N)n1	INS-1E GSIS act 65 (no result: HIV Env fusion)
O=[N+]([O-])c1cnn2cc(Br)cnc12	INS-1E GSIS act 45.3
CO[C@H]1CN(C)C(=O)c2cc(NC(C)=O)ccc2OC[C@@H](C)N(Cc2nccs2)C[C@@H]1C	none (no result: PDI turbidity)
COc1cccc(S(=O)(=O)N2C[C@H](O)COC[C@@H]3O[C@@H](CC(=O)Nc4ccccc4)CC[C@H]32)c1	none (no result: PDI turbidity)
O=[N+]([O-])c1ccc2c(c1)CCO[C@@]21O[C@H](CCO)C[C@H](O)[C@H]1O	none (no result: PDI turbidity)
CC1(C(=O)Nc2ccc3c(c2)OCO3)CCN1Cc1csc2ccccc12 (stereo not given)	HIV Env fusion 63 (no result: INS-1E GSIS act)
CC1Cc2ccccc2N1C(=S)NC(=O)c1ccc(Cl)cc1Cl (stereo not given)	none (no result: HIV Env fusion)
O=C(CSc1nc2ccsc2c(=O)n1Cc1ccccc1)NCc1ccco1	none (no result: ERp5 inh)
Cc1ccc(-c2ccc3c(c2)O[C@H](CN(C)Cc2cccnc2)[C@@H](C)CN([C@H](C)CO)S3(=O)=O)cc1	HIV Env fusion 79[16.7 µM] (no result: PDI turbidity)
O=C(C[C@H]1C[C@H]2c3cc(NC(=O)C4CCC4)ccc3O[C@H]2[C@@H](CO)O1)NCC(F)(F)F	HIV Env fusion 56.5[16.7 µM] (no result: PDI turbidity)
Cn1cnc(S(=O)(=O)N2CCN(c3ccccc3)CC2)c1	FN deposit inh 33
Oc1c(C(Nc2ccccn2)c2ccccn2)ccc2cccnc12 (stereo not given)	none
Cc1cc(Nc2cc(C(F)(F)F)cc(C(F)(F)F)c2)cc(=O)n1-c1cc(C(F)(F)F)cc(C(F)(F)F)c1	none (no result: PDI turbidity)
CCCn1c(Nc2nc3ccccc3n2C)nc2ccccc21	HIV Env fusion 140.2 (no result: ERp5 inh, INS-1E GSIS act)
CCOC(=O)c1cnc2ccccc2c1Nc1ccc(C(=O)O)cc1	none
CCCCCN(C(=O)CCc1cn(CCCCC)c2ccccc12)c1ccc(Oc2cccnc2)cc1	HIV Env fusion 57.9 (no result: PDI turbidity)
CC(C)(C)c1ccc(OCC(=O)NCC(c2cccs2)N2CCOCC2)cc1 (stereo not given)	HIV Env fusion 62.3
CC1CCCN(S(=O)(=O)c2ccc([N+](=O)[O-])cc2)C1 (stereo not given)	none
CCOC(=O)c1ccc(NC(=O)c2n[nH]c(=O)c3ccccc23)cc1	none
Cc1ccc(C(=O)Nc2cnc3ccccc3c2)cc1	HIV Env fusion 93.8 (no result: ERp5 inh, INS-1E GSIS act)
CCOC(=O)c1ccccc1NC(=O)c1n[nH]c(=O)c2ccccc12	INS-1E GSIS act 82 (no result: ERp5 inh, HIV Env fusion)
Cc1noc(C)c1NC(=O)Nc1ccc2c(c1)CC(=O)N([C@H](C)CO)C[C@H](C)[C@@H](CN(C)Cc1ccc3c(c1)OCO3)O2	none (no result: FN deposit inh, PDI turbidity)
C[C@@H]1CN([C@@H](C)CO)C(=O)c2c(c3ccccc3n2C)-c2ccccc2CO[C@H]1CN(C)C(=O)Cc1ccccc1	none (no result: PDI turbidity)
COc1ccccc1N(C(=O)CCl)c1cn(C(C)=O)c2ccccc12	none (no result: INS-1E GSIS act)
C[C@@H]1CN([C@H](C)CO)C(=O)c2cc(NC(=O)Nc3cccc4ccccc34)ccc2O[C@@H](C)CCCCO[C@H]1CN(C)Cc1ccccc1	none (no result: PDI turbidity)
O=C(Nc1cc(Sc2nc3ccccc3s2)cc([N+](=O)[O-])c1)c1ccccc1	none (no result: ERp5 inh)
CCc1ccc(N(C(=O)c2snc(C(N)=O)c2N)C(C(=O)NCCC(C)C)c2c[nH]c3ccccc23)cc1 (stereo not given)	HIV Env fusion 118 (no result: ERp5 inh, INS-1E GSIS act)
N#C/C(=C(\O)c1ccco1)c1ccccn1	none (no result: ERp5 inh, FN deposit inh, HIV Env fusion)
CCOC(=O)c1ccc(NC(=O)c2nc(S(=O)(=O)Cc3ccccc3)ncc2Cl)cc1	FN deposit inh 47.5, HIV Env fusion inconclusive (no result: ERp5 inh)
COc1ccc(-c2ccncc2)cc1OC	INS-1E GSIS act 107.4
O=C1C=C(O)c2cccc(O)c2C1=O	none (no result: FN deposit inh, HIV Env fusion, PDI turbidity, INS-1E GSIS act)
Cc1ccc(-c2noc(CCC(=O)NCC3CCCO3)n2)cc1 (stereo not given)	none (no result: ERp5 inh, FN deposit inh, INS-1E GSIS act)
